ChEMBL document CHEMBL1147446, “Antagonists of human CCR5 receptor containing 4-(pyrazolyl)piperidine side chains. Part 3: SAR studies on the benzylpyrazole segment” (Bioorg Med Chem Lett, 2004)

What was measured:
[1] = system: HeLa; assay: Antiviral activities in a cell culture HIV-1 infectivity inhibition assay using HeLa cells plus 50% normal human serum; format: functional
[2] = target: C-C chemokine receptor type 5 (Homo sapiens, UniProt P51681); assay: Inhibitory concentration for displacement of [125I]-MIP-1 alpha from recombinant human CC chemokine receptor 5 (CCR5) expressed in CHO cell; format: cell-based
Summary of the method: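 Competitive binding to CCR5 on CHO cell membranes, read as displacement of [125I]-labeled MIP-1α. IC50 values are means of triplicate determinations. Standard errors were normally <15% within an assay. Assay-to-assay variation was within ±2-fold, judged from a standard compound.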

[3] = in vivo; details: rat
[4] = in vivo; details: rat, plasma
[5] = system: HeLa; assay: Antiviral activities in a cell culture HIV-1 infectivity inhibition assay using HeLa cells; format: functional; details: Homo sapiens
[6] = in vivo; details: rat; remark: listed apart in the source
[7] = target: L-type calcium channel, benzothiazepine site (Rattus norvegicus, UniProt P22002+P27732+Q02485); assay: Inhibition of binding to rat L-type Calcium channel benzothiazepine site at 10 uM; format: functional
[8] = target: Sodium-dependent noradrenaline transporter (Homo sapiens) (UniProt P23975); assay: Inhibitory activity against human adrenergic norepinephrine transporter at 10 uM
[9] = target: D(3) dopamine receptor (Homo sapiens, UniProt P35462); assay: Inhibitory activity against human dopamine receptor D3 at 10 uM
[10] = organism: Rattus norvegicus; assay: Inhibitory activity against rat Na+ channel site 2 at 10 uM
[11] = target: Sodium-dependent dopamine transporter (Homo sapiens, UniProt Q01959); assay: Inhibitory activity against human dopamine transporter at 10 uM
[12] = system: Canis familiaris; assay: […] AUCN in dog ( (dosed as a mixture of five compounds at 0.5 mpk each via iv only); format: ADME, organism-based, Canis lupus familiaris; details: in vivo
[13] = Plasma clearance in dog (dosed as a mixture of five compounds at 0.5 mpk each via iv only); format: ADME, organism-based, Canis lupus familiaris; details: read-out: Clp
Summary of the method: (§1)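 Dogs received a five-compound cassette by iv only, 0.5 mpk of each compound.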

[14] = Half life in dog (dosed as a mixture of five compounds at 0.5 mpk each via iv only); format: ADME, organism-based, Canis lupus familiaris; details: in vivo; summary of the method: as §1

Sequence of C-C chemokine receptor type 5 (P51681 whole entry): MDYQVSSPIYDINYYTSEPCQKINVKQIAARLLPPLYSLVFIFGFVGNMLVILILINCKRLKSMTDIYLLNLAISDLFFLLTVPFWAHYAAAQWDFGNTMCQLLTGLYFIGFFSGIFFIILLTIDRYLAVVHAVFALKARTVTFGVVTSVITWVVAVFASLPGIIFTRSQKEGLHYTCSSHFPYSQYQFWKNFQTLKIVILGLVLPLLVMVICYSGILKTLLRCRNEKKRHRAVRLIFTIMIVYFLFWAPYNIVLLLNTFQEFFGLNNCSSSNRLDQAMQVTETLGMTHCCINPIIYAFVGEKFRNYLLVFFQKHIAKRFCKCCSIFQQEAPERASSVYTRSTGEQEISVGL
Sequence of Sodium-dependent noradrenaline transporter (Homo sapiens) (P23975 whole entry): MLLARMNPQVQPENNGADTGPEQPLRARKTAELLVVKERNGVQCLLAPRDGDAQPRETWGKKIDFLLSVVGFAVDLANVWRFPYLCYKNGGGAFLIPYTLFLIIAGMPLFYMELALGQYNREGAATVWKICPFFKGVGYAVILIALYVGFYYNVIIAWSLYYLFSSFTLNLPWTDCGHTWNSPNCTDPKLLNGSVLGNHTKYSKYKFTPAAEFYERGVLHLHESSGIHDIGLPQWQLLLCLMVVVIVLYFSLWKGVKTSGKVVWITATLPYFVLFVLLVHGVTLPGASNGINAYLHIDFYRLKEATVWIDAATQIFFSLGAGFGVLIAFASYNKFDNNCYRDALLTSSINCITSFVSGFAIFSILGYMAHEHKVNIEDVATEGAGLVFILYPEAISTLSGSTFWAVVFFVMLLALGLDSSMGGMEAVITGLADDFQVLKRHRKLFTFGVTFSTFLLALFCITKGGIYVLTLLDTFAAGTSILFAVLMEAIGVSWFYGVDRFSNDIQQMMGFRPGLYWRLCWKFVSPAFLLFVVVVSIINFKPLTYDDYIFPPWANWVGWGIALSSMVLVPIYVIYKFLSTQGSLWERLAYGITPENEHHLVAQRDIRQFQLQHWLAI
Sequence of D(3) dopamine receptor (P35462 whole entry): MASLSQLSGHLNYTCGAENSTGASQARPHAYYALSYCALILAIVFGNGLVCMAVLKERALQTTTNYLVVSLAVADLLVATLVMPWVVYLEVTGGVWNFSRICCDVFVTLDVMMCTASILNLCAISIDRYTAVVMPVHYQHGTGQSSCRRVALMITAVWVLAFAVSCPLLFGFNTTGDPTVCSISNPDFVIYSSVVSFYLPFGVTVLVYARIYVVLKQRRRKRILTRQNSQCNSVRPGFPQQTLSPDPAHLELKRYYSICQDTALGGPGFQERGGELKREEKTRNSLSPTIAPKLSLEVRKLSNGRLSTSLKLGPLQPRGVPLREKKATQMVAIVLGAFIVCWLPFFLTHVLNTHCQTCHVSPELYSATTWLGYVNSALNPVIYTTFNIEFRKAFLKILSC
Sequence of Sodium-dependent dopamine transporter (Q01959 whole entry): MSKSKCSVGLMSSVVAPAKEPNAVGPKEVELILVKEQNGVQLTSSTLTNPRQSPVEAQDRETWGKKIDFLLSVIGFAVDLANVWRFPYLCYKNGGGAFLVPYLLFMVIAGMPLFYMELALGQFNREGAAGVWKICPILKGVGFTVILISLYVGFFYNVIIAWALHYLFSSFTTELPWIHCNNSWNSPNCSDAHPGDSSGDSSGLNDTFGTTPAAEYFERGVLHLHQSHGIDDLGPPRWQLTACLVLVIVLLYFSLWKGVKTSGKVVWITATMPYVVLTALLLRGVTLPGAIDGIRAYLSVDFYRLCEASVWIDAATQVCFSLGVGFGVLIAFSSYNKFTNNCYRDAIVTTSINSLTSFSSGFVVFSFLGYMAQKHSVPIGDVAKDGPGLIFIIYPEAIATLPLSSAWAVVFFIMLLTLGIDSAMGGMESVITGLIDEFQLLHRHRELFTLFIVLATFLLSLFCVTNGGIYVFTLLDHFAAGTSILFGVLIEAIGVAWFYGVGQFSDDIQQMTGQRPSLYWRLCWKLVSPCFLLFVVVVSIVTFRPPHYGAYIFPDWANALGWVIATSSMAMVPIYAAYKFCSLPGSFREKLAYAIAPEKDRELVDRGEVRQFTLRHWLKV

| IC50 [2] [nM] | half-life [3] [h] | clearance [4] [mL/min/kg] | IC90 [5] [nM] | bioavailability [6] [%] | inhibition at 10 µM [7] [%] | inhibition [8] [%] | inhibition [9] [%] | inhibition [10] [%] | inhibition [11] [%] | AUC N [12] [uM hr dose-1] | clearance [13] [mL/min/kg] | half-life [14] [h] | SMILES | IC90 [1] [nM] |
| --- | --- | --- | --- | --- | --- | --- | --- | --- | --- | --- | --- | --- | --- | --- |
| 0.6 | 0.98 | 4.4 | < 0.14 | 5.9 |  |  |  |  |  |  |  |  | CCOc1ccc(Cc2cc(C3CCN(C[C@H]4CN([C@@H](C(=O)O)[C@@H](C)CC)C[C@@H]4c4cccc(F)c4)CC3)n(CC)n2)cc1 | 33 |
| 0.7 | 1.4 | 0.98 | < 0.14 | 49 |  |  |  |  |  |  |  |  | CCn1nc(Cc2ccc(OC(C)C)cc2)cc1C1CCN(C[C@H]2CN([C@@H](C(=O)O)C(C)(C)C)C[C@@H]2c2cccc(F)c2)CC1 | 11 |
| 1.3 | 0.8 | 3.9 | 11 | 40 |  |  |  |  |  |  |  |  | CCn1nc(Cc2cccc(F)c2)cc1C1CCN(C[C@H]2CN([C@@H](C(=O)O)C(C)C)C[C@@H]2c2cccc(F)c2)CC1 | 300 |
| 0.3 | 1 | 1.9 | < 0.14 | 36 |  |  |  |  |  |  |  |  | CC[C@H](C)[C@H](C(=O)O)N1C[C@H](CN2CCC(c3cc(Cc4ccc(OC5CC5)cc4)nn3CC)CC2)[C@@H](c2cccc(F)c2)C1 | 11 |
| 0.4 | 2.5 | 1.1 | 0.4 | 77 |  |  |  |  |  |  |  |  | CCn1nc(Cc2ccc(C(C)(C)C)cc2)cc1C1CCN(C[C@H]2CN([C@@H](C(=O)O)C(C)(C)C)C[C@@H]2c2cccc(F)c2)CC1 | 33 |
| 0.3 | 1.18 | 3.3 | < 0.14 | 19 |  |  |  |  |  |  |  |  | CC[C@H](C)[C@H](C(=O)O)N1C[C@H](CN2CCC(c3cc(Cc4ccc(C(C)C)cc4)nn3CC)CC2)[C@@H](c2cccc(F)c2)C1 | 11 |
|  | 1.4 |  |  |  | -3 | 21 | 45 | 32 | 15 |  |  |  | CCn1nc(Cc2ccccc2)cc1C1CCN(C[C@H]2CN([C@@H](C(=O)O)C(C)C)C[C@@H]2c2cccc(F)c2)CC1 | 300 |
| 0.3 | 5.7 | 0.32 | < 0.14 | 26 |  |  |  |  |  |  |  |  | CCn1nc(Cc2ccc(-c3ccccc3)cc2)cc1C1CCN(C[C@H]2CN([C@@H](C(=O)O)C(C)C)C[C@@H]2c2cccc(F)c2)CC1 | 100 |
| 0.6 | 8.9 | 0.23 | 1.2 | 33 |  |  |  |  |  |  |  |  | CCn1nc(Cc2ccc(-c3ccccc3)cc2)cc1C1CCN(C[C@H]2CN([C@@H](C(=O)O)C(C)(C)C)C[C@@H]2c2cccc(F)c2)CC1 | 100 |
| 1.3 | 1.1 | 4 | < 0.14 | 76 |  |  |  |  |  |  |  |  | CC[C@H](C)[C@H](C(=O)O)N1C[C@H](CN2CCC(c3cc(Cc4ccc(OC(C)(C)C)cc4)nn3CC)CC2)[C@@H](c2cccc(F)c2)C1 | 11 |
| 0.9 | 1.4 | 1.7 | 0.4 | 68 |  |  |  |  |  | 2.3 | 13 | 1.8 | CCOc1ccc(Cc2cc(C3CCN(C[C@H]4CN([C@@H](C(=O)O)C(C)(C)C)C[C@@H]4c4cccc(F)c4)CC3)n(CC)n2)cc1 | 33 |
| 3.5 | 0.38 | 11 | 3.7 | 5.4 |  |  |  |  |  |  |  |  | CCn1nc(Cc2ccc(S(C)(=O)=O)cc2)cc1C1CCN(C[C@H]2CN([C@@H](C(=O)O)C(C)C)C[C@@H]2c2cccc(F)c2)CC1 | 33 |
| 0.7 | 3.5 | 0.62 | 0.4 | 65 |  |  |  |  |  |  |  |  | CCn1nc(Cc2ccc(OC3CCC3)cc2)cc1C1CCN(C[C@H]2CN([C@@H](C(=O)O)C(C)(C)C)C[C@@H]2c2cccc(F)c2)CC1 | 33 |
| 1.3 | 1.2 | 2.7 | < 0.14 | 68 |  |  |  |  |  |  |  |  | CC[C@H](C)[C@H](C(=O)O)N1C[C@H](CN2CCC(c3cc(Cc4ccc(OC5CCC5)cc4)nn3CC)CC2)[C@@H](c2cccc(F)c2)C1 | 11 |
| 1 | 1.2 | 4.8 | 0.4 | 22 |  |  |  |  |  |  |  |  | CCCCOc1ccc(Cc2cc(C3CCN(C[C@H]4CN([C@@H](C(=O)O)[C@@H](C)CC)C[C@@H]4c4cccc(F)c4)CC3)n(CC)n2)cc1 | 11 |
| 1.1 | 0.91 | 7.6 | 11 | 7.8 |  |  |  |  |  |  |  |  | CCn1nc(Cc2ccc(F)cc2)cc1C1CCN(C[C@H]2CN([C@@H](C(=O)O)C(C)C)C[C@@H]2c2cccc(F)c2)CC1 | > 300 |

| IC50 [2] [nM] | half-life [3] [h] | clearance [4] [mL/min/kg] | IC90 [5] [nM] | bioavailability [6] [%] | inhibition at 10 µM [7] [%] | inhibition [8] [%] | inhibition [9] [%] | inhibition [10] [%] | inhibition [11] [%] | AUC N [12] [uM hr dose-1] | clearance [13] [mL/min/kg] | half-life [14] [h] | SMILES | IC90 [1] [nM] |
| --- | --- | --- | --- | --- | --- | --- | --- | --- | --- | --- | --- | --- | --- | --- |
| 1.6 | 2.7 | 0.97 | < 0.14 | 23 |  |  |  |  |  |  |  |  | CC[C@@H](C)[C@H](C(=O)O)N1C[C@H](CN2CCC(c3cc(Cc4ccc(OC(C)(C)C)cc4)nn3CC)CC2)[C@@H](c2cccc(F)c2)C1 | 3.7 |
| 0.4 | 2.1 | 0.75 | < 0.14 | 26 |  |  |  |  |  |  |  |  | CC[C@@H](C)[C@H](C(=O)O)N1C[C@H](CN2CCC(c3cc(Cc4ccc(OC5CCC5)cc4)nn3CC)CC2)[C@@H](c2cccc(F)c2)C1 | 33 |
| 1.2 |  |  | 1.2 |  |  |  |  |  |  |  |  |  | CC[C@H](C)[C@H](C(=O)O)N1C[C@H](CN2CCC(c3cc(CC4CCCCC4)nn3CC)CC2)[C@@H](c2cccc(F)c2)C1 | 300 |
| 1 |  |  | < 0.14 |  |  |  |  |  |  |  |  |  | CCOc1ccc(Cc2cc(C3CCN(C[C@H]4CN([C@@H](C(=O)O)C5CCCCC5)C[C@@H]4c4cccc(F)c4)CC3)n(CC)n2)cc1 | 33 |
| 1 |  |  | 0.4 |  |  |  |  |  |  |  |  |  | CCOc1ccc(Cc2cc(C3CCN(C[C@H]4CN([C@@H](C(=O)O)C(C)C)C[C@@H]4c4cccc(F)c4)CC3)n(CC)n2)cc1 | 300 |
| 1.1 |  |  | < 0.14 |  |  |  |  |  |  |  |  |  | CCCOc1ccc(Cc2cc(C3CCN(C[C@H]4CN([C@@H](C(=O)O)[C@@H](C)CC)C[C@@H]4c4cccc(F)c4)CC3)n(CC)n2)cc1 | 100 |
| 0.4 |  |  | < 0.14 |  |  |  |  |  |  |  |  |  | CC[C@H](C)[C@H](C(=O)O)N1C[C@H](CN2CCC(c3cc(Cc4cccc5ccccc45)nn3CC)CC2)[C@@H](c2cccc(F)c2)C1 | 11 |
| 2 |  |  | 3.7 |  |  |  |  |  |  |  |  |  | CCn1nc(Cc2ccc(C(F)(F)F)cc2)cc1C1CCN(C[C@H]2CN([C@@H](C(=O)O)C(C)C)C[C@@H]2c2cccc(F)c2)CC1 | 100 |
| 0.6 |  |  | < 0.14 |  |  |  |  |  |  |  |  |  | CCn1nc(Cc2ccc(C)cc2)cc1C1CCN(C[C@H]2CN([C@@H](C(=O)O)C(C)(C)C)C[C@@H]2c2cccc(F)c2)CC1 | 33 |
| 0.8 |  |  | < 0.14 |  |  |  |  |  |  |  |  |  | CCOc1cccc(Cc2cc(C3CCN(C[C@H]4CN([C@@H](C(=O)O)[C@H](C)CC)C[C@@H]4c4cccc(F)c4)CC3)n(CC)n2)c1 | > 300 |
| 0.3 | 1.4 | 1.6 | 0.4 | 9.2 |  |  |  |  |  |  |  |  | CC[C@H](C)[C@H](C(=O)O)N1C[C@H](CN2CCC(c3cc(Cc4ccc(C(C)(C)C)cc4)nn3CC)CC2)[C@@H](c2cccc(F)c2)C1 | 11 |
| 0.6 |  |  | 1.2 |  |  |  |  |  |  |  |  |  | CCn1nc(Cc2ccc(O)cc2)cc1C1CCN(C[C@H]2CN([C@@H](C(=O)O)C(C)C)C[C@@H]2c2cccc(F)c2)CC1 | 33 |
| 0.5 |  |  | < 0.14 |  |  |  |  |  |  |  |  |  | CCn1nc(Cc2ccccc2F)cc1C1CCN(C[C@H]2CN([C@@H](C(=O)O)C3CCCCC3)C[C@@H]2c2cccc(F)c2)CC1 | 33 |
| 1.3 | 0.74 | 9.8 | 0.4 | 3.1 |  |  |  |  |  |  |  |  | CC[C@@H](C)[C@H](C(=O)O)N1C[C@H](CN2CCC(c3cc(Cc4ccc(C#N)cc4)nn3CC)CC2)[C@@H](c2cccc(F)c2)C1 | 33 |
| 0.9 |  |  | < 0.14 |  |  |  |  |  |  |  |  |  | CCOc1cccc(Cc2cc(C3CCN(C[C@H]4CN([C@@H](C(=O)O)[C@@H](C)CC)C[C@@H]4c4cccc(F)c4)CC3)n(CC)n2)c1 | 100 |
| 0.5 | 1 | 27 | < 0.14 | 19 |  |  |  |  |  |  |  |  | CCn1nc(Cc2ccc(OC(C)(C)C)cc2)cc1C1CCN(C[C@H]2CN([C@@H](C(=O)O)C3CCCCC3)C[C@@H]2c2cccc(F)c2)CC1 | 11 |
